The text below walks through data of PMC6894423 (Journal of molecular and cellular cardiology, 2019).

One assay relates to mAb TnI-1. Put plainly: Competitive ELISA affinity titration against mAb TnI-1. The conditions noted are these: compared with wild type at ~0.1 μM (Figure 8). The assay is classed as binding. An outline of the steps:
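Wells coated overnight at 4°C with purified bovine cardiac TnI in pH 7.0 PIPES/KCl/MgCl2 buffer, then blocked with 1% BSA. mAb TnI-1 was added at a preset sub-maximal level together with serial dilutions of biologically or chemically made peptide. Detection used HRP anti-mouse IgG and H2O2-ABTS, read at 420 nm every 5 min for 30 min. Triplicate wells; each assay repeated.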

The subject of assay [1] is skinned rat ventricular papillary muscle. Put plainly: Force-pCa contractility of skinned rat ventricular papillary muscle. The assay is classed as cell-based. The note with it: 20 μM peptide, 15°C. An outline of the steps: (§1)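 Left ventricular papillary muscle was cryosectioned at 35 μm, cut into 140–150 μm strips and stored at −20°C in glycerol relaxing buffer. Strips were clip-mounted, skinned 20 min in 1% Triton X-100 and set to sarcomere length 2.0 or 2.3 μm. Isometric force was read at pCa 6.5–4.5 at 15°C, then repeated with 20 μM peptide. Curves were Hill-fitted and compared by paired t-test.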

Assay [2] deals with skinned mouse EDL muscle fibers. The assay is described as follows: Force-pCa contractility of skinned mouse EDL muscle fibers. The assay is classed as cell-based. The conditions noted are these: 20 μM peptide; sarcomere length 2.7 μm; 15°C; N = 4. An outline of the steps:
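Whole EDL from adult C57BL/6 mice was split along the fibres in relaxing buffer and stored at −20°C in 50% glycerol buffer. Fibres were mounted on T-clips, further skinned 20 min in 1% Triton X-100 and set to sarcomere length 2.7 μm. Force was read at pCa 6.5–4.5 at 15°C, before and after adding 20 μM peptide; curves were Hill-fitted.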

The subject of assay [3] is skinned mouse ventricular papillary muscle. Put plainly: Force-pCa contractility of skinned mouse ventricular papillary muscle. It counts as cell-based. The note with it: 20 μM peptide, 15°C. An outline of the steps:
as §1

Assay [4] deals with bovine cardiac α-tropomyosin (bovine, UniProt Q5KR49 1-284). The assay is described as follows: ELISA. Background: An ELISA detects its analyte on a solid surface through an enzyme-linked reagent.

“Also recorded” adds a separate entry of the source.

For “HcTnI-C27-H: R192H mutant of the C-terminal 27 amino acid peptide of human cardiac TnI (ENREVGDWHKNIDALSGMEGRKKKFES; left off: Tx3 metal-binding tag, N-terminal, cleaved | SUMO, N-terminal, cleaved)”, the “Effect on competition for mAb TnI-1 compared with wild type peptide” value in the assay with mAb TnI-1 was “only minimum effect”.
Regarding “HcTnI-C27: C-terminal 27 amino acid peptide of human cardiac TnI (ENREVGDWRKNIDALSGMEGRKKKFES; left off: Tx3 metal-binding tag, N-terminal, cleaved | SUMO, N-terminal, cleaved)”, the “Effect on Ca^2+-sensitization by increasing sarcomere length, rat” value in assay [1] (SL increased from 2.0 μm to 2.3 μm) was “completely diminishing the Ca^2+-sensitization effect; also recorded: diminished the Ca^2+-sensitization effect”. In addition, the “Effect on cooperativity (n), rat, SL 2.0 μm” value in assay [1] (sarcomere length 2.0 μm, pH 7.0, N = 4) is “small effect on lowering pCa50 and cooperativity”. For the same molecule, in assay [1] (sarcomere length 2.3 μm, pH 7.0, n = 3), the “Effect on cooperativity (n), rat, SL 2.3 μm” value is “significantly decreased Ca^2+ sensitivity and cooperativity (n)”. Further, in assay [2], the “Effect on myofilament Ca^2+ sensitivity, mouse EDL” value was “myofilament Ca^2+-desensitization effect predominantly in the activated state; also recorded: decreases in myofilament Ca^2+ sensitivity in the activated state at higher Ca^2+ concentrations” and the “Maximum force production, mouse EDL” value is listed as “without change of maximum force production”. Besides, in assay [3] (SL 2.0 μm and 2.3 μm), the “Effect on force-pCa curves, mouse cardiac, both sarcomere lengths” value is given as “right-shifts of the force-pCa curves”. In assay [3] (sarcomere length 2.0 μm, N = 3), the “Effect on Ca^2+-sensitivity (force-pCa curve), mouse cardiac, SL 2.0 μm” value is “more obvious at sarcomere length of 2.0 μm in the activated state; also recorded: decreased Ca^2+-sensitivity” and the “Effect on cooperativity (n), mouse cardiac, SL 2.0 μm” value was “significantly lowered cooperativity”. For the same molecule, the “Effect on Ca^2+-sensitivity (force-pCa curve), mouse cardiac, SL 2.3 μm” value in assay [3] (sarcomere length 2.3 μm, n = 4) was “decreased Ca^2+-sensitivity”.
Turning to ENREVGDWRKNIDALSGMEGRKKKFES (peptide, UniProt P19429 184-210, looked up) [C-terminal 27 amino acid peptide of human cardiac TnI (HcTnI-C27), free peptide], the binding result in assay [4] is on record as “binds”.
